Most compounds without a hit are left out; they make up all but 3.5% or so of the library.
MrgX1 antagonist: human MrgX1 receptor antagonism, primary screen | AID 588676 | MRGX1-HEK293 calcium flux, Fluo-4, BAM8-22 antagonism; active compounds read low | Q96LB2 | hit rate 1.3% among 310,000 | B-score at 10 µM;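 active = calcium-response B-score plate-corrected more than 3 library SD below zero, starting fluorescence within 5 deviations, no agonist response on first addition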;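 note: peak minus trough fluorescence over baseline after final BAM8-22 challenge near maximal dose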
Target sequence (Q96LB2 whole entry, looked up): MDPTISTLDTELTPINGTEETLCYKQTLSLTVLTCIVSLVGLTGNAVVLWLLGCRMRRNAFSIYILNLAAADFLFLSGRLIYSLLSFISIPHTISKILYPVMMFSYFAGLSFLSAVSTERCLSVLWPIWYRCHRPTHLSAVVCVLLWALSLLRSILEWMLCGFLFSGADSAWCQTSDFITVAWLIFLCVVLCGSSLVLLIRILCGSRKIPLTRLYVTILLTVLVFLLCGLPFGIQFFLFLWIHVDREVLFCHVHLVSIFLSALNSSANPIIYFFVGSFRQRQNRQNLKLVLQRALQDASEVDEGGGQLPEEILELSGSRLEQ
RGS4 pot: RGS4 potentiation or activation; hit rate 0.92% among 310,000; AID 463111; HEK293 M3R/inducible RGS4, carbachol calcium flux Fluo4; active compounds read low; B-score at 10 µM;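 active = B-score of the integrated calcium signal more than 4 SD below the library mean, with starting fluorescence not abnormally high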;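 note: negative B-score means reduced calcium response which marks RGS4 activation or potentiation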
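System: HEK293 FlpIn-TREx cells, stable M3R, doxycycline-inducible RGS4. Timing: overnight RGS4 induction, 30 min dye load 37 °C, 20 min compound RT. Also added: carbachol, ECmax concentration. Measured by: Fluo4 fluorescence kinetic imaging of calcium. Evaluation: integrated calcium ratio converted to B score.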
RGS4 inh: inhibitors of human RGS4. P49798. HEK293 M3R/RGS4 inducible, Fluo-4 calcium flux; active compounds read high; triggered by carbachol at its EC20. B-score at 10 µM. hit rate 0.45% among 310,000. AID 463165;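 active = B-score, a plate-corrected calcium signal, over three deviations above library mean, with baseline fluorescence within five deviations of library mean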;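 note: RGS4 expression induced by doxycycline in cells with stable M3 receptor; B-score is computed from the integrated fluorescence ratio over baseline after carbachol; higher B-score means a larger calcium signal and so more RGS4 inhibition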
Target sequence (P49798 whole entry, looked up): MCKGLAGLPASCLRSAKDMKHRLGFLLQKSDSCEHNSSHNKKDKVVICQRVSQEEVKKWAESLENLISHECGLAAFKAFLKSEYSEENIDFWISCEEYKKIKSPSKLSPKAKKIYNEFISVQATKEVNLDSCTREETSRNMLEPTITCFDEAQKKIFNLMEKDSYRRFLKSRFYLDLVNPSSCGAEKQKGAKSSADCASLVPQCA
MrgX1 ag: agonists of human MrgX1 receptor. AID 588627. B-score at 10 µM. MrgX1-HEK293 cells, Fluo-4 calcium fluorescence, agonist mode; active compounds read high. Q96LB2. hit rate 0.44% among 310,000;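 active = calcium response B-score plate-corrected fluorescence ratio at least 3 library SD, with starting fluorescence B-score inside 5 SD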
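Test system: HEK293 cells stably expressing human MrgX1 receptor; Input: fifteen thousand cells per well; Dosing: compound delivered in addition one of three; Schedule: overnight seeding, then 1 h dark dye loading; Technique: Fluo-4 NW calcium fluorescence; Measure: B-scored fluorescence response ratio; Controls: positive and negative controls per plate.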
MrgX1 allo act: allosterically activates human MrgX1 receptor signaling | Q96LB2 | MrgX1-HEK293, Fluo-4 calcium flux, FDSS; active compounds read high | B-score at 10 µM | hit rate 0.63% among 310,000;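 active = plate-corrected calcium response at least 3 library SD above typical, normal starting fluorescence, not activating the receptor alone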;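 note: compound read alongside a low EC10 to EC30 dose of BAM8-22 agonist; peak minus trough fluorescence over baseline measured at the second addition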
* = called active by the depositor; i = inactive; . = not tested or not shown.

SMILES	MrgX1 antagonist	RGS4 pot	RGS4 inh	MrgX1 ag	MrgX1 allo act
CC(C)n1c(=O)n(CC(=O)NCC2CCCO2)c(=O)c2c3c(sc21)COC(C)(C)C3 (stereo not given)	i	i	i	i	i
Cc1cc(NC(=O)c2noc3c2CCc2ccccc2-3)no1	-7.4*	i	i	i	i
OCCC1CN(Cc2nc3ccccc3s2)CCN1C1CCCCC1 (stereo not given)	-5.2*	i	i	i	i
Cc1cc(Cl)c2cc3ccccc3cc2n1	i	i	i	i	i
CCNC(=S)N1CCN(c2nc(-c3cccc(OC)c3)cs2)CC1	i	i	i	i	i
CSc1cccc(NC(=O)c2[nH]c(C)c(C(C)=O)c2C)c1	i	i	i	i	i
COc1ccc(Cl)cc1S(=O)(=O)N1CCCC(C(=O)N2CCCC2)C1 (stereo not given)	i	i	i	i	i
Cc1ccc(CCNC(=O)C23CN(Cc4ccccc4)CC2C(c2cccc([N+](=O)[O-])c2)=NO3)cc1 (stereo not given)	i	i	i	i	i
O=C(c1ccc(COc2ccc(Cl)cc2Cl)o1)N1CCCC1	i	-7.6*	i	i	i
CCN1/C(=C/c2sc(-c3ccccc3C)c[n+]2C)Sc2ccccc21	.	-7.4*	i	.	.
NNC(=O)CNC(=O)c1cccc(Br)c1	i	i	i	i	6.5*
CCN=C1S/C(=C\c2cc(Cl)c(OC)c(OC)c2)C(=O)N1CC	i	i	i	i	i
CCOc1ccccc1NC(=O)c1ccc(-n2cncn2)nc1	i	i	i	i	i
CC(C)CCN1CC(=O)N2[C@@H](Cc3c([nH]c4ccccc34)C2(C)C)C1=O	i	i	i	i	i
CCOC(=O)c1nc(S(C)(=O)=O)ncc1Cl	i	i	i	43*	i
O=C(O)C1C2CCC(O2)C1C(=O)Nc1ccc(F)c(Cl)c1 (stereo not given)	i	i	i	i	i
CCN(CC)c1ccc(/C=N\NC(=O)c2cccc3cc[nH]c23)cc1	i	i	i	i	i
O=C(Nc1ccc(Cl)c(Cl)c1)OCCNC(=O)c1cccc(Cl)c1	-5.3*	i	i	i	i
CCN(C(=O)COc1ccc(C)nc1[N+](=O)[O-])C1CCS(=O)(=O)C1 (stereo not given)	i	i	i	i	i
CN(C)C(=O)c1cc(C(=O)c2c(F)cccc2F)c[nH]1	i	i	i	i	i
Cc1ccc(-c2c(C(=O)N/N=C/c3ccsc3)nnn2-c2nonc2N)cc1	i	i	i	i	i
O=C(CSc1ccccc1Cl)N1CCOCC1	i	i	i	i	i
CC(C)(CNC(=O)c1ccc(NS(=O)(=O)c2ccc(F)cc2)cc1)N1CCOCC1	i	i	i	i	i
CC1=NN(c2ccc([N+](=O)[O-])cc2)C(c2ccccc2)C1 (stereo not given)	i	i	i	i	i
CCOC(=O)Cc1csc(NC(=O)c2ccc(Br)s2)n1	i	i	i	31*	i
SMILES	MrgX1 antagonist	RGS4 pot	RGS4 inh	MrgX1 ag	MrgX1 allo act
CC(C)(C)N(Cc1ccccc1)C(=O)CSc1nc2ccccc2c(=O)[nH]1	i	i	i	i	i
CN(C)S(=O)(=O)c1cccc(C(=O)N=C2N=C3C=CC(Cl)=CN3Cc3ccccc32)c1	i	i	i	i	i
CCC(=O)Nc1cc(C(=O)NCC2CCCN2CC)c(OC)cc1N(C)C (stereo not given)	i	i	i	i	i
CSc1nc(-c2ccco2)cc(C(F)(F)F)c1C#N	i	i	i	i	i
O=C1NCCN(C(=O)CCc2nnc(-c3ccsc3)o2)C1c1ccc(F)cc1 (stereo not given)	i	i	i	i	i
Cc1cc(=O)[nH]c(N/N=C/c2ccc(C)o2)n1	-6.6*	i	i	i	i
C/C(=N/N=C(/N)SCc1ccccc1)C(C)(C)C	i	i	i	i	9.9*
Cc1cc(=O)[nH]c(N2CCN(Cc3ccccc3)CC2)n1	i	i	i	i	i
CCOc1ccc(NC(=O)CN(C)C(=O)c2ccc3nc(CC)c(CC)nc3c2)cc1OCC	i	i	i	i	7.5*
Cn1cc(/C=C(\C(=O)O)C(C(=O)O)=C2CCCCC2)c2ccccc21	-4.8*	i	i	i	i
O=C(O)c1ccc(CSc2nc(-c3ccc(Cl)cc3)cc(C(F)(F)F)n2)cc1	i	-7.5*	i	i	i
CC1CCN(C(=O)CSc2nc(N)c(NC(=O)c3ccccc3)c(=O)[nH]2)CC1	i	i	i	i	i
CCN(CC)CCCCN1c2ccccc2Sc2ccccc21	i	-7.2*	i	i	i
O=C1CSC(c2ccccc2Br)N1c1ccc(Cl)cn1 (stereo not given)	i	-7*	i	i	i
CC1CCN(Cc2cc(=O)oc3cc4c(cc23)CCCC4)CC1	i	i	i	i	8.5*
O=C(c1ccc(-c2ccccc2)cc1)C1CCCN(Cc2ccncc2)C1 (stereo not given)	i	i	i	i	i
O=[N+]([O-])c1ccc(Oc2ccc(S(=O)(=O)N3CCOCC3)cn2)cc1	-8*	i	i	i	i
O=c1c2ccccc2nc(COc2ccccc2)n1/N=C/c1ccc(O)c(O)c1	i	-7.7*	i	i	i
CCOC(=O)C1CCCN(S(=O)(=O)c2ccc(S(=O)(=O)N3CCCC3)cc2)C1 (stereo not given)	-5.3*	i	i	i	i
CCC[n+]1c2ccccc2cc2ccccc21	i	i	i	26*	i
C/C(=N\NC(=O)c1cccc(C)c1O)c1ccc(NC(=O)Cc2ccccc2)cc1	i	i	i	i	i
C#CCOCCOCCOCCNc1nc(N2CCN(C(=O)CCCCCCCCCCNC(=O)[C@H](CO)n3cc(CCCCCN)nn3)CC2)nc(N2CCN(C(=O)CCCCCCCCCCNC(=O)[C@H](CCCN=C(N)N)n3cc(C[C@@H](C)CC)nn3)CC2)n1	i	.	.	70*	i
O=C(NCC1CCCO1)c1ccc(NC(=O)c2cccc([N+](=O)[O-])c2)cc1 (stereo not given)	i	i	i	i	i
CCC(C)NCCCCOc1cc(C)cc(C(C)C)c1 (stereo not given)	i	-7.3*	i	i	i
COC(=O)c1cc(C#N)c(N2CC(C)OC(C)C2)nc1C (stereo not given)	i	i	i	i	i
